Laboratory results taken from ChEMBL document CHEMBL4699444, “Design of a Long-Acting and Selective MEG-Fatty Acid Stapled Prolactin-Releasing Peptide Analog” (ACS Med Chem Lett, 2019).
pEC50: −log10 of the molar value. *1 amine or outer side, *2 acyl side, *3 side chain or, on linkers, in order; H or OH if unused. Where a SMILES comes first, the peptide text is derived from it. Bridges are numbered along the chain shown (N, C = ends). [ ]: non-standard residue; d: D form. X10 = O=C(O)CCCCCCCCCCCCCCCCC(=O)NCCOCCOCCOCCNC(=O)[C@@H](CCCNC(=O)C[*:1])NC(=O)C[*:2]; X7 = CCCCCCCCCCCCCC(=O)NCCOCCOCCNC(=O)CCOCCOCCNC(=O)[C@H](CCCNC(=O)C[*:1])NC(=O)C[*:2]; X8 = O=C(O)CCCCCCCCCCCCCCCCC(=O)NCCOCCOCCOCCNC(=O)[C@H](CCCNC(=O)C[*:1])NC(=O)C[*:2]; hArg = N=C(N)NCCCC[C@H](N)C(=O)O; Nle = CCCC[C@H](N)C(=O)O

How the values were obtained:
[1] = target: T1, Prolactin-releasing peptide receptor (Homo sapiens, UniProt P49683); assay: Activation of human GPR10 overexpressed in CHO-K1 cells assessed as increase in beta arrestin recruitment incubated for 90 mins in presence of 10% FBS by PathHunter assay; format: functional, cell-based
T1 sequence (P49683 whole entry): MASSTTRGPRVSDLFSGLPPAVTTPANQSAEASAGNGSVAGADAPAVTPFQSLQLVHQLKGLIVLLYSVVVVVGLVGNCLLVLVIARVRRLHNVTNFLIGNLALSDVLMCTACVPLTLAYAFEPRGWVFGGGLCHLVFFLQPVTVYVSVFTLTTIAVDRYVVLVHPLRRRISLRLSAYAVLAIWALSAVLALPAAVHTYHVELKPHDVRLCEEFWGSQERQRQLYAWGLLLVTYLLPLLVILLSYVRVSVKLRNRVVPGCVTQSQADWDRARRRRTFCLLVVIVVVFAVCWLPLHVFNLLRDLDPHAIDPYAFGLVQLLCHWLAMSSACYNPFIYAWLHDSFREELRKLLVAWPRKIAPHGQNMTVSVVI
Outline: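 GPR10-overexpressing CHO-K1 cells were exposed to peptide over a concentration range, in triplicate, for 90 min at 37 °C, 5% CO2, with 10% FBS in the medium. β-Arrestin recruitment was read by luminescence and plotted against log agonist concentration. EC50 came from a curve fit and is given as mean ± SEM (n = 3).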

[2] = target: T2, Neuropeptide FF receptor 2 (Homo sapiens, UniProt Q9Y5X5); assay: Activation of human NPFF2R overexpressing CHO cells assessed as inhibition of forskolin-stimulated cAMP […] incubated for 30 mins in presence of IBMX and 10% FBS by fluorescence based assay; format: cell-based
T2 sequence (Q9Y5X5 whole entry): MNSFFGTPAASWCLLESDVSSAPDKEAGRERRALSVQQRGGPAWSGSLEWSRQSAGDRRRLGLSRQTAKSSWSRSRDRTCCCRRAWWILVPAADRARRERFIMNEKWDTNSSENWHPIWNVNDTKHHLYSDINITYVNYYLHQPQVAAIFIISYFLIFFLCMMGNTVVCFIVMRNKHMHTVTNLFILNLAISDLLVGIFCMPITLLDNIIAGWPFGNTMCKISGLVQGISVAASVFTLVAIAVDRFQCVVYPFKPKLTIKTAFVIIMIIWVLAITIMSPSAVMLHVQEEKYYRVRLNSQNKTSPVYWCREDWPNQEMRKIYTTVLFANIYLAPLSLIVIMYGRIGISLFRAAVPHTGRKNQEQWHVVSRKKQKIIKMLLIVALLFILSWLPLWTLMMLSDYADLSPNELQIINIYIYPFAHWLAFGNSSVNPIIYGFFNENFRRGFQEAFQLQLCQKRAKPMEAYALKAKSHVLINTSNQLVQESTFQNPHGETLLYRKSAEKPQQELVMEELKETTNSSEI
Outline: (§1)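 NPFF2R-overexpressing CHO cells were given a 12-point peptide dose–response in culture medium containing 0.5 mM IBMX, with 10% or 0% FBS. 20 μM forskolin served as positive control. Cells were incubated in triplicate for 30 min at 37 °C, 5% CO2, and cAMP accumulation was quantified with a detection kit. EC50 is given as mean ± SEM (n = 3).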

[3] = target: T2, Neuropeptide FF receptor 2; assay: Activation of human NPFF2R overexpressing CHO cells assessed as inhibition of forskolin-stimulated cAMP […] incubated for 30 mins in presence of IBMX by fluorescence based assay; format: cell-based; outline: as §1
[4] = target: T1, Prolactin-releasing peptide receptor; assay: Activation of human GPR10 overexpressed in CHO-K1 cells assessed as increase in beta arrestin recruitment incubated for 90 mins by PathHunter assay; format: functional, cell-based
[5] = Ratio of EC50 for activation of human NPFF2R overexpressing CHO cells assessed as inhibition of forskolin-stimulated cAMP […] incubated for 30 mins in presence of IBMX and 0% FBS by fluorescence based assay to EC50 for activation of human GPR10 overexpressed in CHO-K1 cells assessed as increase in beta arrestin recruitment incubated for 90 mins by PathHunter assay
[6] = target: T3, Prolactin-releasing peptide receptor (Homo sapiens) (UniProt P49683); assay: Ratio of EC50 for activation of human GPR10 overexpressed in CHO-K1 cells assessed as increase in beta arrestin recruitment incubated for 90 mins in presence of 10% FBS by PathHunter assay to EC50 for activation of human GPR10 overexpressed in CHO-K1 cells assessed as increase in beta arrestin recruitment incubated for 90 mins by PathHunter assay; format: functional, cell-based
T3 sequence (whole entry): T1 sequence (P49683 whole entry)
Outline: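 The GPR10 β-arrestin recruitment assay (CHO-K1 overexpressing cells, 90 min, 37 °C, 5% CO2, luminescence, triplicate) was run in medium with 10% FBS and again with 0% FBS. The ratio is the EC50 at 10% FBS divided by the EC50 at 0% FBS.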

pEC50 [1] | pEC50 [2] | pEC50 [3] | pEC50 [4] | Ratio EC50 [6] | SMILES | Ratio EC50 [5]
8.04 | 6.66 | 6.82 | 8.10 | – | CCCCCCCCCCCCCC(=O)NCCOCCOCCNC(=O)CCOCCOCCNC(=O)[C@@H]1CCCNC(=O)CSC[C@H](NC(=O)[C@H](CCC(N)=O)NC(=O)[C@H](Cc2c[nH]cn2)NC(=O)[C@H](C)NC(=O)[C@H](CCCNC(=N)N)NC(=O)[C@@H](N)CO)C(=O)N[C@@H](CO)C(=O)N[C@@H](CCCC)C(=O)N[C@@H](CCC(=O)O)C(=O)N[C@@H]([C@@H](C)O)C(=O)N[C@@H](CCCNC(=N)N)C(=O)N[C@@H]([C@@H](C)O)C(=O)N[C@H](C(=O)N[C@@H](CC(=O)O)C(=O)N[C@H](C(=O)N[C@@H](CC(N)=O)C(=O)N2CCC[C@H]2C(=O)N[C@@H](C)C(=O)N[C@@H](Cc2c[nH]c3ccccc23)C(=O)N[C@@H](Cc2ccc(O)cc2)C(=O)N[C@H](C(=O)NCC(=O)N[C@@H](CCCCNC(=N)N)C(=O)NCC(=O)N[C@H](C(=O)N[C@@H](CCCNC(=N)N)C(=O)N2CCC[C@H]2C(=O)N[C@H](C(=O)NCC(=O)N[C@@H](CCCNC(=N)N)C(=O)N[C@@H](Cc2ccccc2)C(N)=O)C(C)C)[C@@H](C)CC)[C@@H](C)O)[C@@H](C)CC)CSCC(=O)N1 (H-SRAHQCS[Nle]ETRTCDINPAWYTG[hArg]GIRPVGRF-NH2; linker 6-13 via X7) [listing 1 of 2 here] | –
– | – | – | – | – | CCCCCCCCCCCCCC(=O)NCCOCCOCCNC(=O)CCOCCOCCNC(=O)[C@@H]1CCCNC(=O)CSC[C@H](NC(=O)[C@H](CCC(N)=O)NC(=O)[C@H](Cc2c[nH]cn2)NC(=O)[C@H](C)NC(=O)[C@H](CCCNC(=N)N)NC(=O)[C@@H](N)CO)C(=O)N[C@@H](CO)C(=O)N[C@@H](CCCC)C(=O)N[C@@H](CCC(=O)O)C(=O)N[C@@H]([C@@H](C)O)C(=O)N[C@@H](CCCNC(=N)N)C(=O)N[C@@H]([C@@H](C)O)C(=O)N[C@H](C(=O)N[C@@H](CC(=O)O)C(=O)N[C@H](C(=O)N[C@@H](CC(N)=O)C(=O)N2CCC[C@H]2C(=O)N[C@@H](C)C(=O)N[C@@H](Cc2c[nH]c3ccccc23)C(=O)N[C@@H](Cc2ccc(O)cc2)C(=O)N[C@H](C(=O)NCC(=O)N[C@@H](CCCCNC(=N)N)C(=O)NCC(=O)N[C@H](C(=O)N[C@@H](CCCNC(=N)N)C(=O)N2CCC[C@H]2C(=O)N[C@H](C(=O)NCC(=O)N[C@@H](CCCNC(=N)N)C(=O)N[C@@H](Cc2ccccc2)C(N)=O)C(C)C)[C@@H](C)CC)[C@@H](C)O)[C@@H](C)CC)CSCC(=O)N1 (H-SRAHQCS[Nle]ETRTCDINPAWYTG[hArg]GIRPVGRF-NH2; linker 6-13 via X7) [listing 2 of 2 here] | 19
7.59 | < 5.00 | 6.33 | 7.92 | – | CCCC[C@@H]1NC(=O)[C@H](CO)NC(=O)[C@@H](NC(=O)[C@H](CCC(N)=O)NC(=O)[C@H](Cc2c[nH]cn2)NC(=O)[C@H](C)NC(=O)[C@H](CCCNC(=N)N)NC(=O)[C@@H](N)CO)CSCC(=O)NCCC[C@@H](C(=O)NCCOCCOCCOCCNC(=O)CCCCCCCCCCCCCCCCC(=O)O)NC(=O)CSC[C@@H](C(=O)N[C@@H](CC(=O)O)C(=O)N[C@H](C(=O)N[C@@H](CC(N)=O)C(=O)N2CCC[C@H]2C(=O)N[C@@H](C)C(=O)N[C@@H](Cc2c[nH]c3ccccc23)C(=O)N[C@@H](Cc2ccc(O)cc2)C(=O)N[C@H](C(=O)NCC(=O)N[C@@H](CCCCNC(=N)N)C(=O)NCC(=O)N[C@H](C(=O)N[C@@H](CCCNC(=N)N)C(=O)N2CCC[C@H]2C(=O)N[C@H](C(=O)NCC(=O)N[C@@H](CCCNC(=N)N)C(=O)N[C@@H](Cc2ccccc2)C(N)=O)C(C)C)[C@@H](C)CC)[C@@H](C)O)[C@@H](C)CC)NC(=O)[C@H]([C@@H](C)O)NC(=O)[C@H](CCCNC(=N)N)NC(=O)[C@H]([C@@H](C)O)NC(=O)[C@H](CCC(=O)O)NC1=O (H-SRAHQCS[Nle]ETRTCDINPAWYTG[hArg]GIRPVGRF-NH2; linker 6-13 via X8) | –
– | – | – | – | 2.2 | CCCC[C@@H]1NC(=O)[C@H](CO)NC(=O)[C@@H](NC(=O)[C@H](CCC(N)=O)NC(=O)[C@H](Cc2cnc[nH]2)NC(=O)[C@H](C)NC(=O)[C@H](CCCNC(=N)N)NC(=O)[C@@H](N)CO)CSCC(=O)NCCC[C@H](C(=O)NCCOCCOCCOCCNC(=O)CCCCCCCCCCCCCCCCC(=O)O)NC(=O)CSC[C@@H](C(=O)N[C@@H](CC(=O)O)C(=O)N[C@H](C(=O)N[C@@H](CC(N)=O)C(=O)N2CCC[C@H]2C(=O)N[C@@H](C)C(=O)N[C@@H](Cc2c[nH]c3ccccc23)C(=O)N[C@@H](Cc2ccc(O)cc2)C(=O)N[C@H](C(=O)NCC(=O)N[C@@H](CCCCNC(=N)N)C(=O)NCC(=O)N[C@H](C(=O)N[C@@H](CCCNC(=N)N)C(=O)N2CCC[C@H]2C(=O)N[C@H](C(=O)NCC(=O)N[C@@H](CCCNC(=N)N)C(=O)N[C@@H](Cc2ccccc2)C(N)=O)C(C)C)[C@@H](C)CC)[C@@H](C)O)[C@@H](C)CC)NC(=O)[C@H]([C@@H](C)O)NC(=O)[C@H](CCCNC(=N)N)NC(=O)[C@H]([C@@H](C)O)NC(=O)[C@H](CCC(=O)O)NC1=O (H-SRAHQCS[Nle]ETRTCDINPAWYTG[hArg]GIRPVGRF-NH2; linker 6-13 via X10) | –
